Test results as given in PubChem BioAssay AID504846 (Johns Hopkins Ion Channel Center, 2011).
Calls of active or inactive are those of the source.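 How the source made its calls: active means blocks the KCNK9 potassium channel at some tested concentration and gives a dose response curve; inactive means the rest.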

Biological target: Potassium channel subfamily K member 9 (Homo sapiens) (UniProt Q9NPC2)
Assay: concentration-dependent TASK-3 (KCNK9) blockade – HEK293 cells, thallium flux, SAR follow-up (AID 504846)
Settings: HEK293-KCNK9, FluxOR thallium flux fluorescence; series mostly up to 30 µM
Method in brief: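 assay system = HEK293 cells stably expressing KCNK9, loaded with FluxOR thallium-sensitive dye | probe or stimulus = K2SO4 and Tl2SO4 flux stimulus (stock 25 mM, 7 mM) | dosing = concentration-response series | timing = 20 min room-temperature compound exposure, 110 s post-stimulus read | measured by = kinetic FluxOR thallium-flux fluorescence measurement | repeats = replicate dose series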

Chain of Potassium channel subfamily K member 9 (Homo sapiens) (Q9NPC2 whole entry, looked up): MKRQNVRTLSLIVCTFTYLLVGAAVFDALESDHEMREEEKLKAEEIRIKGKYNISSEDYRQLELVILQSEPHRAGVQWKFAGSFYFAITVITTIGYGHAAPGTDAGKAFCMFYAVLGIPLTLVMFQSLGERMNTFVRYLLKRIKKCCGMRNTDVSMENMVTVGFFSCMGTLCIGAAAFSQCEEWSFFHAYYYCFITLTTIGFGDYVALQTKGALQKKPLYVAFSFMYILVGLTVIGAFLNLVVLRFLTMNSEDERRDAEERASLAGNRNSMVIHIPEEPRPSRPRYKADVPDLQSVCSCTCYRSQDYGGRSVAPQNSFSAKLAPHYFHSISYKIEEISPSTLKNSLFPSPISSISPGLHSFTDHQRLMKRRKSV

outcome, inactive:
Cc1cccc(C(=O)Nc2cccc(C(=O)Nc3ccccc3)c2)c1
Cc1cccc(C(=O)Nc2ccc(C(=O)Nc3ccccc3)cc2)c1
Cc1cccc(NC(=O)c2cccc(NC(=O)c3ccccc3)c2)c1
Cc1cccc(NC(=O)c2ccccc2NC(=O)c2ccccc2)c1
Cc1cccc(C(=O)Nc2ccccc2C(=O)Nc2ccccc2)c1
